Each block holds one molecule with its values, some of them ahead of it.
What was measured:
Coagulation factor X = Coagulation factor X (Homo sapiens, UniProt P00742); test: Inhibition of human factor 10a using N-Z-D-Arg-Gly-Arg-pNA, S-2765 chromogenic substrate
[1] = AUC (0 to infinity) in Sprague-Dawley rat at 3 mg/kg, iv; type: ADME, organism-based; parameters: time infinity, dose 3 mg/kg, route intravenous; settings: plasma
Method in brief: (§1)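 Male Sprague-Dawley rats, 200−220 g, four per group. Vehicle was 5% DMSO + 5% Tween-80 in 90% saline. The reference drug was given in 10% DMSO + 10% Tween-80 + 80% PEG400 (40% solution in saline). Serial retrobulbar vein samples were quantified by LC-MS. Parameters came from noncompartmental analysis of mean plasma concentrations.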

[2] = AUC (0 to infinity) in Sprague-Dawley rat at 10 mg/kg, po; type: ADME, organism-based; parameters: time infinity, dose 10 mg/kg, route oral; settings: plasma; method in brief: as §1
[3] = Elimination half life in Sprague-Dawley rat at 3 mg/kg, iv; type: ADME, organism-based; parameters: dose 3 mg/kg, route intravenous; settings: in vivo, read-out: beta t1/2 (converted); method in brief: as §1
[4] = Cmax in Sprague-Dawley rat at 10 mg/kg, po; type: ADME, organism-based; parameters: dose 10 mg/kg, route oral; settings: in vivo; method in brief: as §1
[5] = Oral bioavailability in Sprague-Dawley rat at 10 mg/kg; type: ADME, organism-based; settings: in vivo; method in brief: as §1
[6] = Plasma clearance in Sprague-Dawley rat at 3 mg/kg, iv; type: ADME, organism-based; parameters: dose 3 mg/kg, route intravenous; method in brief: as §1
[7] = Elimination half life in Sprague-Dawley rat at 10 mg/kg, po; type: ADME, organism-based; parameters: dose 10 mg/kg, route oral; settings: in vivo, read-out: beta t1/2 (converted); method in brief: as §1
[8] = Tmax in Sprague-Dawley rat at 10 mg/kg, po; type: ADME, organism-based; parameters: dose 10 mg/kg, route oral; settings: in vivo; method in brief: as §1
Plasma [9] = test: Anticoagulant activity in citrated rabbit plasma assessed as activated partial thromboplastin time preincubated for 10 mins at 37 degC by coagulometry; type: functional, Oryctolagus cuniculus
Method in brief: (§2)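 Test compound or DMSO added to citrated rabbit plasma (3.8% sodium citrate, 10:90 v/v) and preincubated 10 min at 37 °C. PT and aPTT clotting times measured on a coagulometer with commercial kits. Activity expressed as the concentration needed to double plasma clotting time (CT2, μM).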

Plasma [10] = test: Anticoagulant activity in citrated rabbit plasma assessed as drug concentration required to double plasma clotting time preincubated for 10 mins at 37 degC by coagulometry; type: functional, Oryctolagus cuniculus; method in brief: as §2
[11] = Volume of distribution at steady state in Sprague-Dawley rat at 3 mg/kg, iv; type: ADME, organism-based; parameters: dose 3 mg/kg, route intravenous; settings: in vivo, read-out: Vdss; method in brief: as §1

Sequence of Coagulation factor X (P00742 41-179 limits assumed): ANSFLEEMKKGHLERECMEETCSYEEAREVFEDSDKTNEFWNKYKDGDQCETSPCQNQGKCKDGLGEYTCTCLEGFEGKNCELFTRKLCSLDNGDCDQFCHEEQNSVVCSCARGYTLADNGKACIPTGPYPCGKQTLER
Sequence of Coagulation factor X (P00742 235-488 limits assumed): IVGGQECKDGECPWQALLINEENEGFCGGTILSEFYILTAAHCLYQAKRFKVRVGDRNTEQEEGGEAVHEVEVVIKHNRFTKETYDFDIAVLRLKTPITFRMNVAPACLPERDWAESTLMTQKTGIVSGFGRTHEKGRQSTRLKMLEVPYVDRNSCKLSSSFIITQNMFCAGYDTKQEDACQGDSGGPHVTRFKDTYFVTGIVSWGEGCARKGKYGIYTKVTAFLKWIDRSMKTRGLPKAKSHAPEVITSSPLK

Compound: O=C(NC[C@@H]1OC(=O)N2c3ccc(N4CCOC4=O)cc3OC[C@@H]12)c1ccc(Cl)s1
IC50 (Coagulation factor X): 730 nM

Compound: CO[C@H]1CCN(c2ccc3c(c2)OC[C@H]2[C@H](CNC(=O)c4ccc(Cl)s4)OC(=O)N32)C(=O)C1
IC50 (Coagulation factor X): 1860 nM

Compound: O=C(NC[C@@H]1OC(=O)N2c3ccc(N4CC[C@@H](O)CC4=O)cc3OC[C@@H]12)c1ccc(Cl)s1
IC50 (Coagulation factor X): 130 nM

Compound: O=C(NC[C@@H]1OC(=O)N2c3ccc(N4CCNCC4=O)cc3OC[C@@H]12)c1ccc(Cl)s1
IC50 (Coagulation factor X): 190 nM

Compound: CC(=O)N1CCN(c2ccc3c(c2)OC[C@H]2[C@H](CNC(=O)c4ccc(Cl)s4)OC(=O)N32)C(=O)C1
IC50 (Coagulation factor X): 74.8 nM

Compound: CS(=O)(=O)N1CCN(c2ccc3c(c2)OC[C@H]2[C@H](CNC(=O)c4ccc(Cl)s4)OC(=O)N32)C(=O)C1
IC50 (Coagulation factor X): 4180 nM

Compound: NS(=O)(=O)c1ccccc1-c1ccc2c(c1)OC[C@H]1[C@H](CNC(=O)c3ccc(Cl)s3)OC(=O)N21
AUC(0-inf) [1]: 12200 ng·h/mL
AUC(0-inf) [2]: 12300 ng·h/mL
half-life [3]: 1.38 h
Cmax [4]: 3630 ng/mL
bioavailability [5]: 29%
clearance [6]: 4.22 mL/min/kg
half-life [7]: 1.65 h
IC50 (Coagulation factor X): 60.6 nM
Tmax [8]: 1 h
2aPTT (Plasma [9]): 4.86 µM
Activity (Plasma [10]): 4.58 µM
Vd [11]: 0.35 L/kg

Compound: O=C(NC[C@@H]1OC(=O)N2c3ccc(N4CCOCC4=O)cc3OC[C@@H]12)c1ccc(Cl)cc1
IC50 (Coagulation factor X): 160 nM
2aPTT (Plasma [9]): 0.93 µM
Activity (Plasma [10]): 1.06 µM

Compound: O=C(NC[C@@H]1OC(=O)N2c3ccc(N4CCOCC4=O)cc3OC[C@@H]12)c1ccc(Cl)cn1
IC50 (Coagulation factor X): 710 nM

Compound: COc1ccc(C(=O)NC[C@@H]2OC(=O)N3c4ccc(N5CCOCC5=O)cc4OC[C@@H]23)cc1
IC50 (Coagulation factor X): 4780 nM

Compound: O=C(NC[C@@H]1OC(=O)N2c3ccc(N4CCOCC4=O)cc3OC[C@@H]12)c1cc2cccc(Cl)c2s1
IC50 (Coagulation factor X): > 100000 nM

Now from value to molecule:

IC50 (Coagulation factor X): 57.8 nM
Compound: O=C(NC[C@@H]1OC(=O)N2c3ccc(N4CCOCC4=O)cc3OC[C@H]12)c1ccc(Cl)s1

IC50 (Coagulation factor X): 87.2 nM
Compound: CC(=O)N(C)c1ccc2c(c1)OC[C@H]1[C@H](CNC(=O)c3ccc(Cl)s3)OC(=O)N21

IC50 (Coagulation factor X): 2510 nM
Compound: O=C(NC[C@@H]1OC(=O)N2c3ccc(N4CCC5(CC4=O)OCCO5)cc3OC[C@@H]12)c1ccc(Cl)s1

IC50 (Coagulation factor X): 590 nM
Compound: CO[C@@H]1CCN(c2ccc3c(c2)OC[C@H]2[C@H](CNC(=O)c4ccc(Cl)s4)OC(=O)N32)C(=O)C1

IC50 (Coagulation factor X): 46.6 nM
Compound: O=C(NC[C@@H]1OC(=O)N2c3ccc(N4CC[C@H](F)CC4=O)cc3OC[C@@H]12)c1ccc(Cl)s1

IC50 (Coagulation factor X): 1220 nM
Compound: O=C(NC[C@@H]1OC(=O)N2c3ccc(N4CC[C@H](O)CC4=O)cc3OC[C@@H]12)c1ccc(Cl)s1

IC50 (Coagulation factor X): 40.6 nM
Compound: O=C(NC[C@@H]1OC(=O)N2c3ccc(N4CC[C@@H](F)CC4=O)cc3OC[C@@H]12)c1ccc(Cl)s1

IC50 (Coagulation factor X): 2210 nM
Compound: CN1CCN(c2ccc3c(c2)OC[C@H]2[C@H](CNC(=O)c4ccc(Cl)s4)OC(=O)N32)C(=O)C1

IC50 (Coagulation factor X): 15800 nM
Compound: CCN1CCN(c2ccc3c(c2)OC[C@H]2[C@H](CNC(=O)c4ccc(Cl)s4)OC(=O)N32)C(=O)C1

IC50 (Coagulation factor X): 11400 nM
Compound: O=C(NC[C@@H]1OC(=O)N2c3ccc(N4CCN(Cc5ccccc5)CC4=O)cc3OC[C@@H]12)c1ccc(Cl)s1

IC50 (Coagulation factor X): 5530 nM
Compound: O=C(NC[C@@H]1OC(=O)N2c3ccc(N4CCN(S(=O)(=O)c5ccccc5)CC4=O)cc3OC[C@@H]12)c1ccc(Cl)s1

IC50 (Coagulation factor X): 8080 nM
Compound: O=C(NC[C@@H]1OC(=O)N2c3ccc(N4CCOCC4=O)cc3OC[C@@H]12)c1cc(Cl)c(Cl)s1

IC50 (Coagulation factor X): 7060 nM
Compound: O=C(NC[C@@H]1OC(=O)N2c3ccc(N4CCOCC4=O)cc3OC[C@@H]12)c1cnc(Cl)s1
